ChEMBL document CHEMBL1127449, “An investigation of desferrithiocin metabolism” (J Med Chem, 1994)

Key:
Format in all cases: ADME
[1] = Tested for the half life period at the pH of 2.5; Stable; conditions: pH 2.5
How it was run: (§1)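 Hydrolysis followed by HPLC at 37 °C: 2 mM solutions in phosphate mobile phase B with 4 mM 2,6-lutidine as internal standard, pH set to 2.5 or 7.2 with HCl or KOH. Reverse-phase gradient of acetonitrile/mobile phase B, detection at 250 nm. Half-life derived from disappearance over time. For fast pH 7.2 conversion, acidic solution brought to 7.2 then back to 2.5 (<1 min).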

[2] = Tested for the half life period at the pH of 7.2; Stable; conditions: pH 7.2; how it was run: as §1
[3] = Tested for the half life period at the pH of 2.5; conditions: pH 2.5; how it was run: as §1
[4] = Tested for the half life period at the pH of 7.2; conditions: pH 7.2; how it was run: as §1

Compound | T1/2 [1] | T1/2 [2] | half-life [3] [h] | T1/2 [3] [h] | half-life [4] [min]
O=C(N[C@@H](CS)C(=O)O)c1ccccc1O | Stable | Stable | – | – | –
C[C@]1(C(=O)O)CSC(c2ncccc2O)=N1 [DESFERRITHIOCIN] | – | Stable | 18.6 | – | –
O=C(O)[C@@H]1CSC(c2ncccc2O)=N1 | – | Stable | 8.74 | – | –
deaza-desmethyl-DFT complex with iron (III) | – | Stable | – | > 480 | –
N[C@@H](CSC(=O)c1ccccc1O)C(=O)O | – | – | 4.18 | – | < 1
O=C(O)[C@@H]1CSC(c2ccccc2O)=N1 | – | Stable | 31.7 | – | –
